Key:
Mus musculus [1] = organism: Mus musculus; test: Binding affinity to prostaglandin receptor in Charles River CD-1 mouse ovary assessed as increase in cAMP accumulation using [8-14C]adenine at 25 ug/ml after 30 mins relative to control; assay type: tissue-based; conditions: Female gonad
Procedure, shortened: (§1)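 Virgin female mice over 70 days old; three ovaries per tube (15-25 mg), denuded of fat, preincubated 60 min at 37 °C in aerated Krebs-Ringer phosphate buffer pH 7.2 with 1 μCi [8-14C]adenine to label ATP. Then 0.2 mL 0.05 M theophylline in 0.15 M NaCl plus compound in 0.1 mL Me2SO added; 30 min, 37 °C. TCA stop, homogenization, [14C]-cAMP isolated including paper chromatography.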

Mus musculus [2] = organism: Mus musculus; test: Binding affinity to prostaglandin receptor in Charles River CD-1 mouse ovary assessed as increase in cAMP accumulation using [8-14C]adenine at 1 ug/ml after 30 mins relative to control; assay type: tissue-based; conditions: Female gonad; procedure, shortened: as §1
Mus musculus [3] = organism: Mus musculus; test: Binding affinity to prostaglandin receptor in Charles River CD-1 mouse ovary assessed as increase in cAMP accumulation using [8-14C]adenine at 10 ug/ml after 30 mins relative to control; assay type: tissue-based; conditions: Female gonad; procedure, shortened: as §1
Mus musculus [4] = organism: Mus musculus; test: Binding affinity to prostaglandin receptor in Charles River CD-1 mouse ovary assessed as increase in cAMP accumulation using [8-14C]adenine at 50 ug/ml after 30 mins relative to control; assay type: tissue-based; conditions: Female gonad; procedure, shortened: as §1
Mus musculus [5] = organism: Mus musculus; test: Binding affinity to prostaglandin receptor in Charles River CD-1 mouse ovary assessed as increase in cAMP accumulation using [8-14C]adenine at 100 ug/ml after 30 mins relative to control; assay type: tissue-based; conditions: Female gonad; procedure, shortened: as §1
Rattus norvegicus = organism: Rattus norvegicus; test: Displacement of [3H-PGE1] from Sprague-Dawley rat kidney prostaglandin receptor after 60 mins by scintillation counting analysis
Procedure, shortened: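 Kidney plasma membrane binding fraction from male rats (120-150 g); 125 μg of it incubated with 0.4 ng [3H]-PGE1 and test compound, 60 min, 37 °C. Diluted with 0.01 M Tris HCl-saline pH 7.5, bound label collected by filtration, rinsed, counted by liquid scintillation. Duplicate runs at each of three concentrations.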

[6] = Retardation factor, Rf of the compound; assay type: physicochemical
Procedure, shortened: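 Thin-layer chromatography on SiO2 plates; eluent A, CHCl3-CH3OH-HOAc (98:1:1), other eluents as designated.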

[7] = Dissociation constant, pKa of the compound; assay type: physicochemical
Mus musculus [8] = organism: Mus musculus; test: Binding affinity to prostaglandin receptor in Charles River CD-1 mouse ovary assessed as increase in cAMP accumulation using [8-14C]adenine at 200 ug/ml after 30 mins relative to control; assay type: tissue-based; conditions: Female gonad; procedure, shortened: as §1
Mus musculus [9] = organism: Mus musculus; test: Binding affinity to prostaglandin receptor in Charles River CD-1 mouse ovary assessed as increase in cAMP accumulation using [8-14C]adenine at 0.01 ug/ml after 30 mins relative to control; assay type: tissue-based; conditions: Female gonad; procedure, shortened: as §1
Mus musculus [10] = organism: Mus musculus; test: Binding affinity to prostaglandin receptor in Charles River CD-1 mouse ovary assessed as increase in cAMP accumulation using [8-14C]adenine at 0.1 ug/ml after 30 mins relative to control; assay type: tissue-based; conditions: Female gonad; procedure, shortened: as §1
Mus musculus [11] = organism: Mus musculus; test: Binding affinity to prostaglandin receptor in Charles River CD-1 mouse ovary assessed as increase in cAMP accumulation using [8-14C]adenine at 0.05 ug/ml after 30 mins relative to control; assay type: tissue-based; conditions: Female gonad; procedure, shortened: as §1

**Q.** Which fold change (FC) (Mus musculus [1]) does the source give for `CCCCC[C@H](O)CC[C@H]1CCC(=O)[C@@H]1CCCCCCC(=O)O` here?
**A.** Its fold change (FC) is 26.

**Q.** What about the fold change (FC) (Mus musculus [2]) of the same compound?
**A.** Its fold change (FC) is 10.

**Q.** What about the fold change (FC) (Mus musculus [3]) of the same compound?
**A.** Its fold change (FC) is 25.

**Q.** And the fold change (FC) (Mus musculus [4])?
**A.** Its fold change (FC) is 19.

**Q.** With `CCCCCC(O)CCC1SCC(=O)N1CCCCCCC(=O)O` (mixture of isomers) as the compound, how does the fold change (FC) (Mus musculus [1]) read?
**A.** Its fold change (FC) is 8.

**Q.** What about the fold change (FC) (Mus musculus [2]) of the same compound?
**A.** Its fold change (FC) is 1.4.

**Q.** And the fold change (FC) (Mus musculus [5])?
**A.** Its fold change (FC) is 25.

**Q.** And the Activity (Rattus norvegicus)?
**A.** The Activity was 0.39 µgequiv.

**Q.** And the Rf [6]?
**A.** Its Rf is 0.12.

**Q.** Which fold change (FC) (Mus musculus [1]) does the source give for `CCCCCC(O)CCC1CCC(=O)N1CCCCCCC(=O)O` (mixture of isomers) here?
**A.** Its fold change (FC) is 8.

**Q.** And the fold change (FC) (Mus musculus [2])?
**A.** The fold change (FC) was 0.9.

**Q.** And the fold change (FC) (Mus musculus [5])?
**A.** Its fold change (FC) is 18.

**Q.** What about the Activity (Rattus norvegicus) of the same compound?
**A.** The Activity was 4.6 µgequiv.

**Q.** And the Rf [6]?
**A.** Its Rf is 0.15.

**Q.** What about the pKa [7] of the same compound?
**A.** Its pKa is 5.25.

**Q.** Which results are given for `CCCCCCCCc1c[nH]c(=O)n1CCCCCCC(=O)O`?
**A.** fold change (FC) (Mus musculus [1]): 5; fold change (FC) (Mus musculus [5]): 9; Activity (Rattus norvegicus): 19.6 µgequiv; Rf [6]: 0.84

**Q.** For `CCCCCC(O)CCCC(CCCCCCC(=O)O)C(C)=O` (configuration not stated), which fold change (FC) (Mus musculus [1]) is on record?
**A.** The fold change (FC) was 14.

**Q.** What about the fold change (FC) (Mus musculus [2]) of the same compound?
**A.** The fold change (FC) was 2.

**Q.** And the fold change (FC) (Mus musculus [8])?
**A.** Its fold change (FC) is 16.

**Q.** What about the fold change (FC) (Mus musculus [3]) of the same compound?
**A.** The fold change (FC) was 11.

**Q.** What about the fold change (FC) (Mus musculus [5]) of the same compound?
**A.** The fold change (FC) was 23.

**Q.** What about the Activity (Rattus norvegicus) of the same compound?
**A.** The Activity was 833 ngequiv.

**Q.** And the fold change (FC) (Mus musculus [4])?
**A.** The fold change (FC) was 16.

**Q.** What does the source list for `CCCCCC(O)CCC1N(CCCCCCC(=O)O)C(=O)CS1(=O)=O` (mixture of isomers)?
**A.** fold change (FC) (Mus musculus [1]): 27; fold change (FC) (Mus musculus [2]): 5; fold change (FC) (Mus musculus [3]): 23; fold change (FC) (Mus musculus [5]): 37; Activity (Rattus norvegicus): 0.06 µgequiv; Rf [6]: 0.24

**Q.** For `CCCCC[C@H](O)/C=C/[C@H]1[C@H](O)CC(=O)[C@@H]1CCCCCCC(=O)O`, which fold change (FC) (Mus musculus [1]) is on record?
**A.** The fold change (FC) was 62.

**Q.** What about the fold change (FC) (Mus musculus [2]) of the same compound?
**A.** Its fold change (FC) is 54.

**Q.** What about the fold change (FC) (Mus musculus [3]) of the same compound?
**A.** The fold change (FC) was 60.

**Q.** And the fold change (FC) (Mus musculus [5])?
**A.** The fold change (FC) was 62.

**Q.** What about the Activity (Rattus norvegicus) of the same compound?
**A.** Its Activity is 1 ngequiv.

**Q.** And the fold change (FC) (Mus musculus [9])?
**A.** Its fold change (FC) is 8.

**Q.** What about the fold change (FC) (Mus musculus [10]) of the same compound?
**A.** The fold change (FC) was 29.

**Q.** What about the fold change (FC) (Mus musculus [11]) of the same compound?
**A.** Its fold change (FC) is 25.

**Q.** Which results are given for `CCCCCCCCC1CCC(=O)N1CCCCCCC(=O)O` (racemic)?
**A.** fold change (FC) (Mus musculus [1]): 8; fold change (FC) (Mus musculus [2]): 0.7; fold change (FC) (Mus musculus [5]): 13; Activity (Rattus norvegicus): 8.3 µgequiv; Rf [6]: 0.25

**Q.** For `O=C(O)CCCCCCN1C(=O)CS(=O)(=O)C1CCC(O)COc1ccc(F)cc1` (mixture of isomers), which fold change (FC) (Mus musculus [1]) is on record?
**A.** Its fold change (FC) is 2.

**Q.** And the fold change (FC) (Mus musculus [5])?
**A.** Its fold change (FC) is 7.

**Q.** And the Rf [6]?
**A.** Its Rf is 0.13.

**Q.** With `CCCCCCCCC1C(=O)NC(=O)N1CCCCCCC(=O)O` (racemic) as the compound, how does the fold change (FC) (Mus musculus [1]) read?
**A.** Its fold change (FC) is 3.

**Q.** And the fold change (FC) (Mus musculus [5])?
**A.** Its fold change (FC) is 6.

**Q.** What about the Activity (Rattus norvegicus) of the same compound?
**A.** The Activity was 5 µgequiv.

**Q.** And the Rf [6]?
**A.** The Rf was 0.2.

**Q.** With `CCCCCC(O)CCCC(CCCCCCC(=O)O)S(C)(=O)=O` (configuration not stated) as the compound, how does the fold change (FC) (Mus musculus [1]) read?
**A.** Its fold change (FC) is 27.

**Q.** What about the fold change (FC) (Mus musculus [2]) of the same compound?
**A.** Its fold change (FC) is 14.

**Q.** What about the fold change (FC) (Mus musculus [3]) of the same compound?
**A.** Its fold change (FC) is 24.

**Q.** And the fold change (FC) (Mus musculus [5])?
**A.** The fold change (FC) was 38.

**Q.** And the fold change (FC) (Mus musculus [10])?
**A.** Its fold change (FC) is 2.
